Some results are limits rather than exact numbers.

What is called logD is lipophilicity at a set pH, counting ionised and neutral species. Low readings indicate lower lipophilicity, high ones higher lipophilicity. Broadly, the CC50 is the concentration giving 50% cytotoxicity. Lower therefore signals greater toxicity to the cells. Broadly, the IC50 is the concentration that inhibits the measured activity by half. A lower IC50 goes with inhibition by little substance.

For data set [1], the system named is RG2. Briefly: Selectivity index, ratio of cellular uptake in HSV1-tk gene overexpressing RG2TK+ cells to cellular uptake in RG2 cells. Type of data set: functional, Rattus norvegicus. The procedure, abridged:
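Tracer uptake measured in parallel in HSV1-tk-transduced RG2TK+ and wild-type RG2 glioma cells: 37 °C, serum-free medium, ~0.2 MBq 18F-tracer. Activity was gamma counted and normalized to viable cells and dose. The index is the average ratio of accumulation in RG2TK+ to accumulation in RG2.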

Data set [2] is described as follows: Cellular uptake in HSV1-tk gene overexpressing RG2TK+ cells assessed per 10^6 cells at 0.2 MBq after 2 hrs. Type of data set: ADME. The settings on record: rat. The essentials: (§1)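 RG2 rat glioma cells transduced with HSV1-tk (kept in G418 250 mg/L), 5 × 10^5 cells/well, grown 24 h, then incubated at 37 °C in serum-free medium with ~0.02 MBq [125I]FIAU or ~0.2 MBq 18F-tracer. Sampled at 5–120 min. After cold PBS washes and trypsinization, cell-bound activity was gamma counted and normalized to viable (trypan blue) cells and to total dose. Mean ± S.D., ≥3 experiments in duplicate.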

Data set [3] in a line: Lipophilicity, log P at pH 7.4. The note with it: buffer. Type of data set: physicochemical. The procedure, abridged:
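Radiolabelled nucleoside (20 μL in water) was partitioned between 3 g 1-octanol and 3 g 0.1 M NaH2PO4 buffer, pH 7.4. The mixture was vortexed 3 min at room temperature, then centrifuged 5 min. Weighed 0.5 g samples of each layer were gamma counted, and the octanol layer was repartitioned until values were consistent. log P was taken as the log of the ratio of cpm/g octanol to cpm/g buffer. Triplicate, repeated three times.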

Data set [4] has as its system RG2. Description: Cellular uptake in RG2 cells assessed per 10^6 cells at 0.2 MBq after 2 hrs. The note with it: rat, rg2, 2 h. The class given is ADME, cell-based. The essentials:
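Wild-type RG2 rat glioma monolayers (5 × 10^5 cells/well, 24 h growth) were incubated at 37 °C in 0.5 mL serum-free medium with about 0.2 MBq (5 μCi) of 18F-labelled nucleoside (SA 18.5–925 GBq/μmol). After 2 h they were washed with cold PBS, trypsinized and viable cells counted by trypan blue. Gamma counts (400–1600 keV) were normalized to viable cell number and to total activity, expressed as % per 10^6 cells. Three or more experiments, each in duplicate.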

Data set [5] is described as follows: Cytotoxicity against HSV1-tk gene overexpressing RG2TK+ cells after 72 hrs by MTT assay. Type of data set: cell-based. The note with it: rat. The essentials:
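RG2TK+ cells (HSV1-tk-transduced rat glioma) seeded at 1.5 × 10^3 cells/well overnight, then exposed to drug at 0.001–1000 μmol/L in quadruplicate for 72 h at 37 °C. MTT (1 mg/mL) added for 3 h; formazan dissolved in DMSO and read at 490 nm (650 nm reference). Blanks subtracted; growth given as % of untreated control. CC50 reported as mean ± S.E.M. of three experiments in duplicate.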

Data set [6] is described as follows: Inhibition of [125I]FIAU uptake in RG2TK+ cells overexpressing HSV1-tk gene. The class given is functional, cell-based. The note with it: Rattus norvegicus. The essentials: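 HSV1-tk-expressing RG2TK+ glioma cells incubated 2 h with [125I]FIAU plus inhibitor at 0–300 μM. Cell-associated radioactivity measured. IC50 is the concentration giving 50% inhibition of [125I]FIAU uptake; mean ± S.D. of at least three experiments in duplicate.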

In data set [7] the test system is RG2. Description: Cytotoxicity against RG2 cells after 72 hrs by MTT assay. The note with it: rat, rg2, 72 h. The class given is cell-based. The essentials: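 RG2 cells were seeded at 1.5 × 10^3/well, left overnight, then exposed to drug at 0.001–1000 μmol/L in culture medium, in quadruplicate, for 72 h at 37 °C. MTT (1 mg/mL) was added for 3 h and the formazan dissolved in DMSO. Absorbance was read at 490 nm with a 650 nm reference, blank subtracted, and growth given as % of untreated control. CC50 was taken as mean of three experiments.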
In general terms: Tetrazolium dyes change colour on reduction, which living cells bring about.

Data set [8] in a line: Cellular uptake in HSV1-tk gene overexpressing RG2TK+ cells assessed per 10^6 cells at 0.02 MBq after 2 hrs. Type of data set: ADME. The settings on record: rat. The essentials: as §1
Data set [9] concerns RG2. Briefly: Cellular uptake in RG2 cells assessed per 10^6 cells at 0.02 MBq after 2 hrs. The class given is ADME, cell-based. The settings on record: rat, rg2, 2 h. The procedure, abridged:
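Wild-type RG2 rat glioma monolayers (5 × 10^5 cells/well, grown 24 h at 37 °C in DMEM, 10% FBS) washed with warm PBS, then incubated at 37 °C in 0.5 mL serum-free medium with about 0.02 MBq [125I]FIAU (SA 2,200 Ci/mmol). After 2 h, cells were washed with cold PBS, trypsinized and counted for viability by trypan blue. Cell-associated gamma counts were normalized to viable cells and to activity added, given as % per 10^6 cells. Three or more experiments, each in duplicate.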

As to `O=c1[nH]c(=O)n([C@H]2C[C@H](O)[C@@H](CO)O2)cc1CCCC[18F]`, the Ratio in the data set on RG2 [1] worked out at 14.9. For the same compound, the figures for the Drug uptake (in [2]; with RG2 [4]) were 8.4% and 0.59%, respectively. The same compound registered a logD in data set [3] of -0.24.

Regarding `O=c1[nH]c(=O)n([C@@H]2O[C@H](CO)[C@@H](O)[C@@H]2F)cc1CCC[18F]`, the Ratio in the data set with RG2 [1] is on record as 5. The Drug uptake in [2] stood at 1.9%; in the data set on RG2 [4], 0.38%. For the same compound, the logD in data set [3] was -0.12.

As for `O=c1[nH]c(=O)n([C@@H]2O[C@H](CO)[C@@H](O)[C@@H]2F)cc1CCCCC[18F]`, the Ratio in the data set with RG2 [1] is 5.5. The Drug uptake in [2] amounted to 1.2%; in the data set with RG2 [4], 0.24%. Further, in data set [3], the logD is 0.74.

In the case of `O=c1[nH]c(=O)n([C@@H]2O[C@H](CO)[C@@H](O)[C@@H]2F)cc1CCCF`, the figures for the CC50 (in [5]; with RG2 [7]) were 209 µM and 121 µM, respectively. Also, half-maximal inhibition in data set [6] (IC50) was put at 51.2 µM.

With `O=c1[nH]c(=O)n([C@@H]2O[C@H](CO)[C@@H](O)[C@@H]2F)cc1CCCCF`, the CC50 came out at 346 µM in data set [5] and 355 µM with RG2 [7]. For the same compound, half-maximal inhibition in data set [6] (IC50) was put at 23 µM.

For `O=c1[nH]c(=O)n([C@@H]2O[C@H](CO)[C@@H](O)[C@@H]2F)cc1[125I]`, the Ratio in the data set on RG2 [1] amounted to 9.9. The logD in data set [3] worked out at 0.05. In addition, the Drug uptake was 29.4% in data set [8] and 3.4% with RG2 [9].

For `O=c1[nH]c(=O)n([C@H]2C[C@H](O)[C@@H](CO)O2)cc1CCCF`, the CC50 was greater than 1000 µM in data set [5] and greater than 450 µM with RG2 [7]. The IC50 in data set [6] came out at 7.6 µM.

With `O=c1[nH]c(=O)n([C@H]2C[C@H](O)[C@@H](CO)O2)cc1CCCCF`, the CC50 (in data set [5]; with RG2 [7]) was greater than 800 µM in each case. For the same compound, half-maximal inhibition in data set [6] (IC50) required 34.5 µM.

For the compound `O=c1[nH]c(=O)n([C@H]2C[C@H](O)[C@@H](CO)O2)cc1CCCCC[18F]`, the Ratio with RG2 [1] is 19.9. Besides, the Drug uptake was determined as 4.4% in [2] and 0.23% in the data set on RG2 [4]. Also, the logD in data set [3] came to 0.23.

For `O=c1[nH]c(=O)n([C@H]2C[C@H](O)[C@@H](CO)O2)cc1CCC[18F]`, the Ratio in the data set with RG2 [1] worked out at 20.5. Moreover, the Drug uptake in data set [2] stood at 8.2%; in the data set on RG2 [4], 0.41%. The same compound yielded a logD in data set [3] of -0.57.

In turn, `O=c1[nH]c(=O)n([C@@H]2O[C@H](CO)[C@@H](O)[C@H]2F)cc1/C=C/[123I]` registered a logD in [3] of 1.22.

Consider `O=c1[nH]c(=O)n([C@@H]2O[C@H](CO)[C@@H](O)[C@@H]2F)cc1CCCCCF`, for which the CC50 in [5] was 375 µM; with RG2 [7], greater than 1000 µM. Further, the IC50 in [6] came out at 22.9 µM.

`O=c1[nH]c(=O)n([C@@H]2O[C@H](CO)[C@@H](O)[C@@H]2F)cc1/C=C/[123I]` showed a logD in data set [3] of 1.24.

Regarding `O=c1[nH]c(=O)n([C@@H]2O[C@H](CO)[C@@H](O)[C@@H]2F)cc1CCCC[18F]`, in the data set on RG2 [1], the Ratio came out at 7.8. Besides, the Drug uptake worked out at 3.7% in data set [2] and 0.66% with RG2 [4]. Further, the logD in data set [3] came to 0.27.

As for `O=c1[nH]c(=O)n([C@H]2C[C@H](O)[C@@H](CO)O2)cc1CCCCCF`, the CC50 in [5] is greater than 650 µM; in the data set with RG2 [7], greater than 750 µM. The midpoint of inhibition in data set [6], the IC50, lay at 36.8 µM.

For the compound `O=c1[nH]c(=O)n([C@@H]2O[C@H](CO)[C@@H](O)[C@@H]2F)cc1I` [FIALURIDINE], the CC50 in [5] came out at 0.79 µM; in the data set on RG2 [7], 80 µM. In data set [6], this compound came in with an IC50 of 0.7 µM.

`Nc1nc(O)c2ncn(COC(CO)CO)c2n1` [GANCICLOVIR]: the CC50 in data set [5] stood at 5.86 µM; in the data set with RG2 [7], 377 µM.

For the origin of these results see ChEMBL document CHEMBL1140131, “Synthesis and in vitro evaluation of 5-[(18)f]fluoroalkyl pyrimidine nucleosides for molecular imaging of herpes simplex virus type 1 thymidine kinase reporter gene expression” (J Med Chem, 2008).
